This is an account of results in ChEMBL document CHEMBL3352213, “Development of dual targeting inhibitors against aggregations of amyloid-β and tau protein” (Eur J Med Chem, 2014).

The target in experiment [1] is T1, Microtubule-associated protein tau (Homo sapiens, UniProt P10636). Kind of experiment: Inhibition of His-tagged human brain tau 3R MBD aggregation after 16 hrs by thioflavin T fluorescence method.
For experiment [2], the target named is T2, Amyloid-beta precursor protein (Homo sapiens, UniProt P05067). Kind of experiment: Inhibition of amyloid beta (1-42) aggregation (unknown origin) after 24 hrs by thioflavin T fluorescence method.
T2 sequence (P05067 whole entry): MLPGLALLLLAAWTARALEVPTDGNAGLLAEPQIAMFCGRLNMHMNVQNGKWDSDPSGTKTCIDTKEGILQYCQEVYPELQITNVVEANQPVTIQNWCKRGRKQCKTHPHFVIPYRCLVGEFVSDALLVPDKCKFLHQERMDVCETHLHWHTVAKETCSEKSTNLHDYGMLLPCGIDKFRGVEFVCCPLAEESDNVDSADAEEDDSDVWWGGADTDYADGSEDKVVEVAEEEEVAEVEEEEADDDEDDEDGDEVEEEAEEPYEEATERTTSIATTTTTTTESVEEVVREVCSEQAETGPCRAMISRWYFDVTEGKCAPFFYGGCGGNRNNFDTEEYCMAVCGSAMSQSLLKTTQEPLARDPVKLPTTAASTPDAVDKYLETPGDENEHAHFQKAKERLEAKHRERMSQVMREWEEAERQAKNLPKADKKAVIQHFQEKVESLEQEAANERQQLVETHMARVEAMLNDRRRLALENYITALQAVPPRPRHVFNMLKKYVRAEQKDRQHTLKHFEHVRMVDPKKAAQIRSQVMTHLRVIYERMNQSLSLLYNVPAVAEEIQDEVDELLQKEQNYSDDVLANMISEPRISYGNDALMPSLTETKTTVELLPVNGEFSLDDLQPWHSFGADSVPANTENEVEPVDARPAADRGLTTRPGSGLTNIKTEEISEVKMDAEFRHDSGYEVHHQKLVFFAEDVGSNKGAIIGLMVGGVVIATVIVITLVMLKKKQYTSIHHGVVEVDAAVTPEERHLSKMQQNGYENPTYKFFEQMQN
The target of experiment [3] is T1, Microtubule-associated protein tau. Kind of experiment: Inhibition of His-tagged human brain tau 3R MBD aggregation at 10 uM after 16 hrs by thioflavin T fluorescence method. The method, boiled down: (§1)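 His-tagged 3R MBD tau expressed in E. coli BL21(DE3), purified by Ni-chelate chromatography, dialysed against ammonium acetate and freeze-dried. Tau 10 μM plus heparin 10 μM in 50 mM Tris–HCl pH 7.6 with compound (0.1–10 μM, DMSO), incubated 37 °C 16 h in the dark. Background fluorescence read first, then 10 μM ThT added; ThT fluorescence at ex 440/em 486 nm.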

The target of experiment [4] is T2, Amyloid-beta precursor protein. Kind of experiment: Inhibition of amyloid beta (1-42) aggregation (unknown origin) at 10 uM after 24 hrs by thioflavin T fluorescence method.
For experiment [5] the target is unchanged. Kind of experiment: Inhibition of amyloid beta (1-42) aggregation (unknown origin) at 1 uM after 24 hrs by thioflavin T fluorescence method.
For experiment [6], the target named is T1, Microtubule-associated protein tau. Kind of experiment: Inhibition of His-tagged human brain tau 3R MBD aggregation at 1 uM after 16 hrs by thioflavin T fluorescence method. The essentials:
as §1

T1 sequence (P10636 whole entry): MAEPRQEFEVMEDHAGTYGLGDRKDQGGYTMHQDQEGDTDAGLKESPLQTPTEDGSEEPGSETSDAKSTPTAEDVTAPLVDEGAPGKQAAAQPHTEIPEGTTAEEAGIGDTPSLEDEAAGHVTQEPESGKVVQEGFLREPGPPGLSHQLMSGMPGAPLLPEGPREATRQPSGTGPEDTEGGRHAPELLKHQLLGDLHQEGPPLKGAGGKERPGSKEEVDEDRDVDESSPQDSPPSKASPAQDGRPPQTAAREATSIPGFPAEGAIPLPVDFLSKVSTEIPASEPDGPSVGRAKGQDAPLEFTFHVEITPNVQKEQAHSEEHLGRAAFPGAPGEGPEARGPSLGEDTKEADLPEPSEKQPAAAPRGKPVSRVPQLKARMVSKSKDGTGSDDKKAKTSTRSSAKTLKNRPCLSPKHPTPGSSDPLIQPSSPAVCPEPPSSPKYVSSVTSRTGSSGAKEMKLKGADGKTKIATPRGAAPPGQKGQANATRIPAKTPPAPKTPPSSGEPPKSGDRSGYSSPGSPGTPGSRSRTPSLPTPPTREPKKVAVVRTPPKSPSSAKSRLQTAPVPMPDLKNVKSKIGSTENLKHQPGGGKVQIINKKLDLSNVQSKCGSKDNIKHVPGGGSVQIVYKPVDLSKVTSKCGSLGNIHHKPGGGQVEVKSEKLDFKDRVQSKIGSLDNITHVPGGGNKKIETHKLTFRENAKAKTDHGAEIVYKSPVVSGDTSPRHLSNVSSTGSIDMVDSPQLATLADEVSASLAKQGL

Broadly, the IC50 is the midpoint of a concentration-inhibition curve. The inhibition is how much of the control response was suppressed. Lower therefore signals little suppression. As to `N#C/C(=C\c1ccc(-c2ccc(-c3ccc(N(c4ccccc4)c4ccccc4)cc3)s2)s1)C(N)=O`, the IC50 was above 10 µM in experiment [1] and 1.5 µM in experiment [2]. Moreover, the inhibition in experiment [3] was determined as 29%.
As for `CC(C)(C)n1c2cc(-c3ccc(N(c4ccccc4)c4ccccc4)cc3)sc2c2sc(-c3ccc(C=O)s3)cc21`, the IC50 in experiment [1] and in experiment [2] was above 10 µM each time. For the same compound, the inhibition in experiment [3] is 15%; in experiment [4], 36%.
For `COc1ccc(-c2cc3c(s2)c2sc(-c4ccc(C=O)s4)cc2n3C(C)(C)C)cc1`, the values for the IC50 in experiment [1] and in experiment [2] were 0.29 µM and 0.38 µM, respectively. The values for the inhibition in experiment [5] and in experiment [6] were 61% and 74%, respectively.
Regarding `COc1ccc(-c2cc3c(s2)c2sc(-c4ccc(C=C(C#N)C#N)s4)cc2n3C(C)(C)C)cc1`, the IC50 in experiment [1] and in experiment [2] was above 10 µM throughout. The inhibition in experiment [3] is 27%; in experiment [4] it was 18%.
As for `COc1ccc(-c2ccc(-c3ccc(C=C(C#N)C#N)s3)s2)cc1`, the IC50 in experiment [1] is above 10 µM; in experiment [2] it was below 1 µM. In addition, the inhibition in experiment [3] came to 28%; in experiment [5], 78%.
For `N#C/C(=C\c1ccc(-c2ccc(-c3ccc(N(c4ccccc4)c4ccccc4)cc3)s2)s1)C(=O)O`, the IC50 in experiment [1] is 1.7 µM; in experiment [2], below 0.41 µM. Moreover, the inhibition in experiment [5] worked out at 82%.
`CC(C)(C)n1c2cc(-c3ccc(N(c4ccccc4)c4ccccc4)cc3)sc2c2sc(-c3ccc(/C=C(\C#N)C(N)=O)s3)cc21`: the IC50 in experiment [1] and in experiment [2] was above 10 µM throughout. Further, the inhibition in experiment [3] worked out at 33%; in experiment [4], 36%.
As to `O=Cc1ccc(-c2ccc(-c3ccc(N(c4ccccc4)c4ccccc4)cc3)c3nsnc23)s1`, the IC50 in experiment [1] and in experiment [2] was above 10 µM each time. Moreover, the inhibition in experiment [3] came out at 11%; in experiment [4], 44%.
On to `N#CC(C#N)=Cc1ccc(-c2ccc(-c3ccc(N(c4ccccc4)c4ccccc4)cc3)s2)s1`, for which the IC50 in experiment [1] and in experiment [2] was above 10 µM each time. In addition, the inhibition in experiment [3] was 14%; in experiment [4] it was 43%.
In the case of `O=Cc1ccc(-c2ccc(-c3ccc(N(c4ccccc4)c4ccccc4)cc3)s2)s1`, the IC50 is above 10 µM in experiment [1] and 7.1 µM in experiment [2]. The compound further gave an inhibition in experiment [3] of 12%.
As for `COc1ccc(-c2ccc(-c3ccc(C=O)s3)s2)cc1`, the IC50 in experiment [1] and in experiment [2] was above 10 µM in each case. Further, the inhibition came to 18% in experiment [3] and 0% in experiment [4].
With `N#CC(C#N)=Cc1ccc(-c2ccc(-c3ccc(N(c4ccccc4)c4ccccc4)cc3)c3nsnc23)s1`, the IC50 in experiment [1] and in experiment [2] was above 10 µM in each case. Moreover, the figures for the inhibition in experiment [3] and in experiment [4] were 15% and 30%, respectively.
As to `N#C/C(=C\c1ccc(-c2ccc(-c3ccc(N(c4ccccc4)c4ccccc4)cc3)c3nsnc23)s1)C(N)=O`, the IC50 in experiment [1] and in experiment [2] was above 10 µM each time. Besides, the inhibition in experiment [3] is 24%; in experiment [4], 46%.
With `CNc1ccc2nc3ccc(N(C)C)cc3[s+]c2c1`, the IC50 in experiment [1] and in experiment [2] was below 3 µM each time.
Compound `CN(C)c1ccc2nc3ccc(=[N+](C)C)cc-3sc2c1` [METHYLENE BLUE CATION] showed an IC50 in experiment [2] of 0.55 µM.
As to `CN1C(=O)C(=Cc2ccc(-c3ccc(-c4ccc(N(c5ccccc5)c5ccccc5)cc4)s3)s2)C(=O)N(C)C1=O`, the IC50 in experiment [1] and in experiment [2] was above 10 µM throughout. Further, the inhibition in experiment [3] was 7%; in experiment [4], 18%.
Regarding `CN(C)c1ccc2nc3ccc(N)cc3[s+]c2c1`, the IC50 in experiment [1] and in experiment [2] was below 3 µM throughout.
Regarding `CC(C)(C)n1c2cc(-c3ccc(N(c4ccccc4)c4ccccc4)cc3)sc2c2sc(-c3ccc(C=C(C#N)C#N)s3)cc21`, the IC50 in experiment [1] and in experiment [2] was above 10 µM each time. Also, the inhibition was 18% in experiment [3] and 16% in experiment [4].
Turning to `O=C1NC(=O)C(=Cc2ccc(-c3ccc(-c4ccc(N(c5ccccc5)c5ccccc5)cc4)s3)s2)C(=O)N1`, the IC50 in experiment [1] and in experiment [2] was above 10 µM in each case. Further, the inhibition stood at 12% in experiment [3] and 0% in experiment [4].
Consider `O=c1c(O)c(-c2ccc(O)c(O)c2)oc2c(O)c(O)cc(O)c12` [GOSSYPETIN], for which the IC50 in experiment [1] and in experiment [2] was below 3 µM throughout.
As to `O=Cc1ccc(-c2ccc(-c3ccc4[nH]ccc4c3)s2)s1`, the IC50 in experiment [1] is 1.6 µM; in experiment [2], above 10 µM. Besides, the inhibition in experiment [4] turned out to be 46%.
In the case of `COc1ccc(-c2cc3c(s2)c2sc(-c4ccc(/C=C(\C#N)C(N)=O)s4)cc2n3C(C)(C)C)cc1`, the IC50 in experiment [1] turned out to be 0.3 µM; in experiment [2] it was 0.55 µM.
